Measured values from different studies.
PDE4D: 3',5'-cyclic-AMP phosphodiesterase 4D (PDE4D, Homo sapiens, UniProt Q08499)
CDK7 with cyclin H: Cyclin-dependent kinase 7, with cyclin H (CDK7, Homo sapiens, UniProt P50613)
PPP3CA: Protein phosphatase 3 catalytic subunit alpha (PPP3CA, Homo sapiens, UniProt Q08209)
PTGER4: Prostaglandin E2 receptor EP4 subtype (PTGER4, Homo sapiens, UniProt P35408)

Compound | target | read-out | action | technique | tested at | inhibition [%]
O=c1c(O[C@@H]2O[C@H](CO)[C@@H](O)[C@H](O)[C@H]2O)c(-c2ccc(O)cc2)oc2cc(O)cc(O)c12 | PDE4D | enzyme activity | inhibitor | radiometric | 50 µM | 20.2
O=C(Nc1ccc2c(c1)B(O)OC2)c1cccc(OCc2ccc(Cl)cc2)c1 | Prothrombin (F2, Homo sapiens, UniProt P00734) | enzyme activity | inhibitor |  | 50 µM | 13.7
COC(=O)c1cc(O)c(O)c(O)c1 | PDE4D | enzyme activity | inhibitor | radiometric | 50 µM | -5.1
COc1ccc(Cc2nccc3cc(OC)c(OC)cc23)cc1OC | CDK7 with cyclin H | enzyme activity | inhibitor | ADP detection | 10 µM | -1.4
C=CCc1ccc(O)c(-c2ccc(O)c(CC=C)c2)c1 | PDE4D | enzyme activity | inhibitor | radiometric | 50 µM | 25.6
COc1cc([C@@H]2c3cc4c(cc3[C@H](O)[C@H]3COC(=O)[C@H]23)OCO4)cc(OC)c1OC | CDK7 with cyclin H | enzyme activity | inhibitor | ADP detection | 10 µM | 17.2
c1ccc(C(NCCNC(c2ccccc2)c2ccccc2)c2ccccc2)cc1 | PPP3CA | enzyme activity | inhibitor |  | 10 µM | 32
C#Cc1n[nH]c2c(-c3cn([C@@H](C)c4ccccn4)c(=O)[nH]c3=O)cc(F)cc12 | Serine/threonine-protein kinase PAK 2 (PAK2, Homo sapiens, UniProt Q13177) | enzyme activity | inhibitor |  | 0.1 µM | 4.1
CC(C)N1CCC[C@H]1CNC(=O)c1cn(C2CCCC2)c(=O)c2c1c1ccccc1n2C | PTGER4 | ligand displacement |  | radioligand | 10 µM | 30
CN1CCc2cc3c(cc2[C@H]1[C@@H]1OC(=O)c2c1ccc1c2OCO1)OCO3 | CDK7 with cyclin H | enzyme activity | inhibitor | ADP detection | 10 µM | 22
O=c1c(O)c(-c2ccc(O)c(O)c2)oc2cc(O)cc(O)c12 | PDE4D | enzyme activity | inhibitor | radiometric | 50 µM | 100
C[C@H](C(=O)N[C@H]1COc2ccccc2[C@@H]1S(C)(=O)=O)c1ccc(F)cc1 | PPP3CA | enzyme activity | inhibitor |  | 10 µM | 8
COc1c2ccoc2cc2oc(=O)ccc12 | CDK7 with cyclin H | enzyme activity | inhibitor | ADP detection | 10 µM | -13.6
CCN(CC)CCCC[C@H](NC(=O)[C@H](CC(C)C)NC(=O)[C@H](C)NC(=O)[C@H](Cc1ccccc1)NC(=O)c1ccc(C(C)(C)C)cc1)C(=O)N[C@@H](CO)C(=O)OC | PTGER4 | ligand displacement |  | radioligand | 10 µM | 5
O=C(O)CCCCCCCC(=O)O | PDE4D | enzyme activity | inhibitor | radiometric | 50 µM | 47.1
COCc1c(-c2cc3cc(C)cc(OC)c3s2)c2c(N)ncnn2c1CN1CCNC(=O)C1 | 3-hydroxy-3-methylglutaryl-coenzyme A reductase (HMGCR, Homo sapiens, UniProt P04035) | enzyme activity | inhibitor |  | 10 µM | 1
COc1cc(Nc2ncc(F)c(Nc3ccc4c(n3)NC(=O)C(C)(C)O4)n2)cc(OC)c1OC | Serine/threonine-protein kinase MAK (MAK, Homo sapiens, UniProt P20794) | binding |  | competition with immobilised ligand | 10 µM | 0
Cn1cc(-c2cc(F)cc(N3CCn4c(cc5c4CCCC5)C3=O)c2CO)cc(Nc2ccc(N3CCN(C4COC4)CC3)cn2)c1=O | Protein kinase C gamma type (PRKCG, Homo sapiens, UniProt P05129) | enzyme activity | inhibitor |  | 0.1 µM | 12
CC(C)(C)[C@]1(O)CC2OC(=O)CC23C(=O)OC2OC(=O)[C@H](O)C231 (some centres unmarked) | CDK7 with cyclin H | enzyme activity | inhibitor | ADP detection | 10 µM | 2.1
C=C(C)[C@@H]1CC=C2C(=CC[C@]3(C)[C@@H]([C@@H](CCC=C(C)C)C(=O)O)[C@H](O)C[C@@]23C)[C@@]1(C)CCC(=O)O | PDE4D | enzyme activity | inhibitor | radiometric | 5 µM | 54.3
C=C[C@H]1CN2CC[C@H]1C[C@H]2[C@H](O)c1ccnc2ccccc12 | CDK7 with cyclin H | enzyme activity | inhibitor | ADP detection | 10 µM | -25.5
COc1ccc(-c2coc3cc(O)ccc3c2=O)cc1 | PDE4D | enzyme activity | inhibitor | radiometric | 50 µM | 5.54
O=C(Nc1cccnn1)N1CCN([C@@H]2CCOc3cc(C(F)(F)F)ccc32)CC1 | Bombesin receptor subtype-3 (BRS3, Homo sapiens, UniProt P32247) | cell-free assay |  |  | 20 µM | 37
O=C(/C=C/c1ccc(O)cc1)c1ccc(O)cc1O | PDE4D | enzyme activity | inhibitor | radiometric | 50 µM | 52
COc1cc2c(c(OC)c1OC)-c1ccc(OC)c(=O)cc1[C@@H](NC(C)=O)CC2 | CDK7 with cyclin H | enzyme activity | inhibitor | ADP detection | 10 µM | -0.4
C#Cc1n[nH]c2c(-c3cn([C@@H](C)c4ccccc4)c(=O)[nH]c3=O)cc(F)cc12 | Tyrosine-protein kinase SYK (SYK, Homo sapiens, UniProt P43405) | enzyme activity | inhibitor |  | 0.1 µM | 1.6
